The labels stand for the following.
B1: tRNA (parent)
chain: GUUCCGUUGGCGUAAUGGUAACGCGUCUCCCUCCUAAGGAGAAGACUGCGGGUUCGAGUCCCGUACGGAACG

Fewer inactive variants are shown than the library holds.

Among the data in the RNAGym collection of RNA variant scans (doi:10.1126/science.aae0568) are yeast fitness values, retold here.

Variants of B1 are the subject of this data set. Put plainly: yeast fitness relative to wild type (ratio to wild type); higher = fitter; tRNA-Arg(CCU), competitive growth, 37 C, YPD. In short, it runs like this:
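A pool of Saccharomyces cerevisiae strains, each with a tRNA-Arg(CCU) gene variant at the native genomic locus, was competed in YPD at 37°C for 24 hours across six parallel replicates. The variants had been chemically synthesised at a 3% per-site mutation rate over 69 sites, and gene amplicons before and after competition were read by 100-nucleotide paired-end sequencing. Darwinian fitness relative to wild type rested on changes in genotype frequencies. Genotypes required ≥ 100 starting reads, and estimates < 0.5 were set to 0.5.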
As for U2A A15U C22A A45G C46A U53C, the yeast fitness was 0.589.
For U2A U35C G38C U47G the value was no more than 0.5.
The same measure for U2A C24G A70U: no more than 0.5; for U2C A15G G38C U64A G68A A69C: no more than 0.5; for U2A C4A: 0.914.
For U2A G50C U59C C60A the value was 0.877.
Take U2C A20U A40U: the yeast fitness worked out at 0.52.
The same measure for U2A G50A: 0.858; for U2A C31A U47C A69U: no more than 0.5.
For U2A A21G the value was 1.04; for U2A A20U C34U G51A, no more than 0.5.
For U2A U13C G38A the value was no more than 0.5.
Turning to U2A C11U, the yeast fitness is 0.894.
The same measure for U2A A15G A45U G48A C66G: no more than 0.5; for U2A C29A A45U G68C: no more than 0.5.
The same measure for U2A C24G U28C A40U: no more than 0.5; for U2A G48C: 0.92.
For U2A U3A U26A G51A the value was no more than 0.5; for U2A G17C A70U, 0.572.
As to U2A C60U C62A, the yeast fitness is no more than 0.5.
For U2A C5G G25A C66U the value was 0.532; for U2A U28C G41C C66A, no more than 0.5; for U2A C5A G12A, 0.526.
On to U2A U3A U16C C24U C62U, for which the yeast fitness is 0.629.
The same measure for U2A C34G C49A G50A: 0.517.
For U2A U3G C11A U16C C22G A57C the value was no more than 0.5.
For U2A U16G C49G the value was 0.705.
Take U2A U32A A37U A43G: the yeast fitness is no more than 0.5.
For U2A C22U A40C G58C C66U the value was no more than 0.5.
Regarding U2A U47G C49A C60U A65C, the yeast fitness was no more than 0.5.
The same measure for U2A G23A: 0.867; for U2C A14C A43C: no more than 0.5.
For the variant U2A C24G, the yeast fitness was 0.643.
For U2A U47G the value was 0.583; for U2A A20C C33G C46U A70G, no more than 0.5; for U2A A21C G39A G52C C62U, no more than 0.5.
As for U2A G9A U13A C24A A42G C55U A70C, the yeast fitness is no more than 0.5.
For U2A U32A U64A A65U the value was 0.581; for U2A C5G A15G, 0.575.
For U2A C5A G56C the value was 0.56; for U2A C5A G56A, 0.526.
The same measure for U2A U8A C11G C30G G48A: no more than 0.5; for U2A G6C G68C: no more than 0.5.
Turning to U2A C4U A57U, the yeast fitness is no more than 0.5.
The same measure for U2A U16C C30A A65U: no more than 0.5; for U2A C29U A37G: no more than 0.5.
The same measure for U2A A21C C29U A57C: 0.583; for U2A G6C A21G U32C U59G C66U A70C: no more than 0.5.
For U2A U8C U47A G68C the value was no more than 0.5; for U2C A20G U47A U53A C62U C66U, no more than 0.5; for U2A U8A U47A A69U, no more than 0.5.
With U2A C29A A43C, the yeast fitness was no more than 0.5.
The same measure for U2A A36G C49A C61U: no more than 0.5; for U2C A20G A42U: 0.642; for U2A C24U C31G G44A: no more than 0.5.
The same measure for U2A A57U A65U: no more than 0.5; for U2A G6A U7C A15C C29G C33U G68U: no more than 0.5; for U2A G12C A36C: no more than 0.5.
For U2A C30A G52A A65U the value was no more than 0.5.
For U2A C29G G58A, the yeast fitness was no more than 0.5.
The same measure for U2A G6C A14C: no more than 0.5.
The same measure for U2A C5U A20U G38A: 0.56.
For U2C A14G G18A A70C the value was no more than 0.5; for U2A C49A C61G, 0.505.
With U2A C4A G12A C33U G39A U64A A70C, the yeast fitness was no more than 0.5.
For U2A A21C C22A C29U C49G the value was no more than 0.5; for U2A C31G C61G, no more than 0.5; for U2A U7G, 0.847.
Turning to U2A A57G, the yeast fitness came out at 0.897.
The same measure for U2A A20C C33G C46U: no more than 0.5; for U2A G6A C11G C49U U54C G58C: no more than 0.5.
With U2A G44C C55A, the yeast fitness was no more than 0.5.
The same measure for U2A C33G A36U G44A U59C: 0.554; for U2A C5A A40U: 0.647; for U2C A14G C29A C33G: 0.565.
The same measure for U2A U8C U13C A42C: no more than 0.5; for U2A C29A A45U U59C: 0.575; for U2A G6C U16C C24U C46G C49A C61U: no more than 0.5.
Consider U2C A15U, for which the yeast fitness was determined as 0.653.
Consider U2A A45C G58A C61U, for which the yeast fitness was no more than 0.5.
For U2C A14G A36C U47A C61A the value was no more than 0.5.
For U2A C11G G51A C60U the value was no more than 0.5.
Consider U2A U28G G67A, for which the yeast fitness was no more than 0.5.
For U2A C24G C31U C33G A42C A43U the value was 0.651.
For U2A G68C, the yeast fitness came out at 0.671.
The same measure for U2A U8G C33A G38A: no more than 0.5.
For U2A C5A C27U G44A the value was no more than 0.5.
With U2A U13C A20G A21C C34U A36G, the yeast fitness was no more than 0.5.
The same measure for U2A G17C: 0.603; for U2A C30A C49U C61G: no more than 0.5; for U2A U3G C29G C30G C46G A70G: no more than 0.5.
The same measure for U2A C5U U8G A20G C34A: no more than 0.5; for U2A U8C G12A A42U: no more than 0.5.
As to U2A G17C C24U C33U A36G U54C, the yeast fitness was no more than 0.5.
Take U2A A40U: the yeast fitness was 0.796.
For U2A C29A A42G U54A C60G G68A the value was no more than 0.5.
For U2A G9A A37C A42C G68A the value was no more than 0.5; for U2A C11U G18C C31U A42G C62U, no more than 0.5.
On to U2A U32C U35C A36G, for which the yeast fitness was no more than 0.5.
The same measure for U2A C22U G56A: 0.551; for U2A C61U A70C: 0.585; for U2A G12A C30A A43U A57G C60A G67A: no more than 0.5.
For U2A C11U G17A C29G C31G A37C C66A the value was no more than 0.5; for U2A C60G, 0.666; for U2A C34A U47G C49G C60G, no more than 0.5.
As for U2A C4G G41A C55A, the yeast fitness is no more than 0.5.
For U2A U13G A40C G41C A57G G63C A65U the value was no more than 0.5; for U2A U16G C66U, 0.806; for U2A C5A C55U, no more than 0.5.
U2A U8A C24U: the yeast fitness is no more than 0.5.
Turning to U2A G12U G23A A36U G58C C60U, the yeast fitness is no more than 0.5.
The same measure for U2A A14C C34A C49U C55U A69C: no more than 0.5; for U2A C22A A40C C46G U59A C60U C61G: no more than 0.5.
For U2A C4A C5G A36G the value was 0.524; for U2A G25A G68A, 0.64.
The same measure for U2A A21C C29U G56C: no more than 0.5.
On to U2A A20G G67A, for which the yeast fitness came out at 0.584.
For U2A G17C C22G A40C the value was no more than 0.5; for U2A G12A G17A A20G A21C C29A A69U, no more than 0.5; for U2A C34G U64C, no more than 0.5.
For U2A A15C A57U C61U the value was 0.504; for U2A C27A C49G A57U C66U, 0.639; for U2A C5G A40G A45C, no more than 0.5.
The same measure for U2A C34G: 0.604; for U2A G6C G38A: 0.592; for U2A C33G: 0.714.
Regarding U2A U3A C24G G52C, the yeast fitness is no more than 0.5.
The same measure for U2A C5U A69C: 0.687.
As for U2A U32C A36G, the yeast fitness amounted to 0.736.
In the case of U2A G44A C66U, the yeast fitness is 0.588.
The same measure for U2A C4A C5G A36G G67A: no more than 0.5.
The same measure for U2A U59A: 0.917.
For U2A C62U the value was 0.899; for U2A A15C G58C U64C, 0.53.
On to U2A C30A G63C, for which the yeast fitness was no more than 0.5.
Consider U2A C24U C30U C33G A36C A37C A42C A65U, for which the yeast fitness is no more than 0.5.
For U2A A14C A37C the value was no more than 0.5; for U2C A15G C61U, no more than 0.5.
Consider U2A A36G A45C G68C, for which the yeast fitness was no more than 0.5.
The same measure for U2A U13G C62G: no more than 0.5; for U2A U16G: 1.03.
For the variant U2A C5A U64G A70C, the yeast fitness is no more than 0.5.
The same measure for U2A G23A C29G A70U: 0.541.
In the case of U2A U8A G12A C30U, the yeast fitness is no more than 0.5.
As for U2A G9A U13A, the yeast fitness was found to be 0.645.
For U2A A21G C33U G51C, the yeast fitness is no more than 0.5.
For U2A G9A A37C A42C C61G the value was no more than 0.5; for U2A A14U A21G C46G A57U A69C, no more than 0.5.
For U2A A37C G41C C66A the value was no more than 0.5.
Consider U2A G50C G56A A57G, for which the yeast fitness was no more than 0.5.
For U2A C4U G10C the value was 0.522.
U2A U8G C22U U32C C33G G38A: the yeast fitness was no more than 0.5.
For the variant U2C A20C C27U, the yeast fitness worked out at 0.838.
Turning to U2A A21C C29U, the yeast fitness is no more than 0.5.
The same measure for U2A C4A C5G A65G: no more than 0.5.
The same measure for U2A U19A G44A: 0.544.
For U2A U32A the value was 0.72.
Consider U2A C4U U8G C22G U47A A70C, for which the yeast fitness was no more than 0.5.
Take U2A U7A A15U: the yeast fitness is no more than 0.5.
For U2A A20U A45C the value was 0.728; for U2A A43C, 0.893; for U2A A40U A70U, 0.696.
The same measure for U2A C31A A57G: 0.555.
For the variant U2A G9C U13A A15G C33A A37U G50C C61U A69U, the yeast fitness is no more than 0.5.
The same measure for U2A C11G U19C C60U: no more than 0.5; for U2C A14G U28A: 0.534; for U2A A37U A70C: 0.688.
